In publication PMC10685179 (RSC Advances, 2023):
Converted amounts (≈) assume the structure as drawn. Where two headings read alike, the source gives them in different places.

Assays:
E. faecalis KA247 [1] = assay: Agar well-diffusion, inhibition zone; type: cell-based, Enterococcus faecalis; conditions: for Average diameter of inhibition zone (ZI): 10 μM (DMSO), mean of three ± SEM
Method in brief: (§1)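 Clinical MDR isolates from complicated UTI patients. Suspensions were made in Tryptic Soya and Sabouraud broths from subcultures on Tryptic Soya and Sabouraud agar plates. Agar well diffusion followed CLSI guidelines, with test compounds applied at 10 μM in DMSO. Fosfomycin and fluconazole were positive controls and DMSO the negative control. Zone diameters were read in mm, in triplicate.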

S. aureus KA112 [2] = assay: Agar well-diffusion, inhibition zone; type: cell-based, Staphylococcus aureus; conditions: for Average diameter of inhibition zone (ZI): 10 μM (DMSO), mean of three ± SEM
Method in brief: as §1

E. coli KA780 [3] = assay: Agar well-diffusion, inhibition zone; type: cell-based, Escherichia coli; conditions: for Average diameter of inhibition zone (ZI): 10 μM (DMSO), mean of three ± SEM
Method in brief: as §1

P. mirabilis KA320 [4] = assay: Agar well-diffusion, inhibition zone; type: cell-based, Proteus mirabilis; conditions: for Average diameter of inhibition zone (ZI): 10 μM (DMSO), mean of three ± SEM
Method in brief: as §1

C. albicans KA205 [5] = assay: Agar well-diffusion, inhibition zone; type: cell-based, Candida albicans; conditions: 10 μM (DMSO); mean of three ± SEM
Method in brief: as §1

C. tropicalis KA205 [6] = assay: Agar well-diffusion, inhibition zone; type: cell-based, Candida tropicalis; conditions: 10 μM (DMSO); mean of three ± SEM
Method in brief: as §1

E. faecalis KA247 [7] = assay: Broth microdilution MIC and MBC; type: cell-based; conditions: Enterococcus faecalis, KA247, 24 h
S. aureus KA112 [8] = assay: Broth microdilution MIC and MBC; type: cell-based; conditions: Staphylococcus aureus; for MIC: KA112, 24 h; for MBC: KA112, read-out: MBC/MIC
E. coli KA780 [9] = assay: Broth microdilution MIC and MBC; type: cell-based; conditions: Escherichia coli; for MIC: KA780, 24 h; for MBC: KA780, read-out: MBC/MIC
P. mirabilis KA320 [10] = assay: Broth microdilution MIC and MBC; type: cell-based; conditions: Proteus mirabilis; for MIC: KA320, 24 h; for MBC: KA320, read-out: MBC/MIC
C. albicans KA205 [11] = assay: Broth microdilution MIC and MFC; type: cell-based; conditions: Candida albicans; for MIC: KA205, 24 h; for MFC: KA205, read-out: MFC/MIC
C. tropicalis KA205 [12] = assay: Broth microdilution MIC and MFC; type: cell-based; conditions: Candida tropicalis; for MIC: KA205, 24 h; for MFC: KA205, read-out: MFC/MIC
E. faecalis KA247 [13] = assay: Checkerboard microdilution synergy with fosfomycin; type: cell-based, Enterococcus faecalis; conditions: for Fractional inhibitory concentration index (ΣFICI): combination with fosfomycin
S. aureus KA112 [14] = assay: Checkerboard microdilution synergy with fosfomycin; type: cell-based, Staphylococcus aureus; conditions: for Fractional inhibitory concentration index (ΣFICI): combination with fosfomycin
E. coli KA780 [15] = assay: Checkerboard microdilution synergy with fosfomycin; type: cell-based, Escherichia coli; conditions: for Fractional inhibitory concentration index (ΣFICI): combination with fosfomycin
P. mirabilis KA320 [16] = assay: Checkerboard microdilution synergy with fosfomycin; type: cell-based, Proteus mirabilis; conditions: for Fractional inhibitory concentration index (ΣFICI): combination with fosfomycin
C. tropicalis KA205 [17] = assay: Checkerboard microdilution synergy with fluconazole; type: cell-based, Candida tropicalis; conditions: for Fractional inhibitory concentration index (ΣFICI): combination with fluconazole
MDR microbial isolates = assay: Time-kill kinetics, whole panel; type: cell-based; conditions: all pathogenic isolates
Method in brief: (§2)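 Untreated organisms served as controls. Bacteria were sampled at 0, 2, 4, 6, 8, 12, 18 and 24 h, and fungi at 0, 2, 4, 6, 8, 18, 24 and 48 h. Counts were made by plate count and plotted as log10 CFU mL−1 versus time.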

bacterial isolates = assay: Time-kill kinetics, bacterial isolates; type: cell-based; conditions: at MIC
Method in brief: as §2

fungal isolates = assay: Time-kill kinetics, fungal isolates; type: cell-based; conditions: at MIC
Method in brief: as §2

[18] = test system: fosfomycin-resistant (FO-R) E. coli KA780; assay: SEM of outer membrane integrity; type: cell-based; conditions: at MIC, compared with DMSO
[19] = test system: BNL: mouse normal liver cells; assay: SRB cytotoxicity assay on normal cells; type: cell-based
Method in brief: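 Mouse normal liver BNL cells were grown in DMEM with 10% heat-inactivated FBS, penicillin and streptomycin, at 37 °C in 5% CO2. […] SRB assay: 10% TCA fixation at 4 °C for 1 h, 0.4% SRB for 10 min at room temperature, 1% acetic acid washes, 10 mM Tris solubilisation, absorbance at 540 nm. Mean of three, with SD.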

E. coli MurA enzyme = E. coli MurA enzyme (Escherichia coli, UniProt P0A749); assay: MurA enzyme inhibition assay; type: biochemical; conditions: for remaining activity at 100 µM: read-out: RA (residual activity), at 100 μM; for RA (residual activity): at 100 μM
[20] = Physical and chemical stability after gamma irradiation; type: physicochemical; conditions: gamma radiation 3.0 kGy to 20.0 kGy; for stability of the chemical structure after irradiation: UV-VIS spectrophotometer
Method in brief: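 Compound powders in sterile tubes were irradiated by a 60Co source at 3.0, 5.0, 7.0, 10.0, 15.0 and 20.0 kGy, at a dose rate of 0.9 kGy h−1. Non-irradiated and irradiated samples were checked for physical and chemical changes by UV-VIS spectrophotometry at 560 nm.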

C. albicans KA205 [21] = assay: Checkerboard microdilution synergy with fluconazole; type: cell-based, Candida albicans
[22] = test system: MDR bacterial and fungal isolates; assay: Broth microdilution MIC/MBC/MFC, whole panel; type: cell-based; conditions: bactericidal/fungicidal if MBC or MFC not greater than four times the MIC

Sequence of E. coli MurA enzyme (P0A749 whole entry): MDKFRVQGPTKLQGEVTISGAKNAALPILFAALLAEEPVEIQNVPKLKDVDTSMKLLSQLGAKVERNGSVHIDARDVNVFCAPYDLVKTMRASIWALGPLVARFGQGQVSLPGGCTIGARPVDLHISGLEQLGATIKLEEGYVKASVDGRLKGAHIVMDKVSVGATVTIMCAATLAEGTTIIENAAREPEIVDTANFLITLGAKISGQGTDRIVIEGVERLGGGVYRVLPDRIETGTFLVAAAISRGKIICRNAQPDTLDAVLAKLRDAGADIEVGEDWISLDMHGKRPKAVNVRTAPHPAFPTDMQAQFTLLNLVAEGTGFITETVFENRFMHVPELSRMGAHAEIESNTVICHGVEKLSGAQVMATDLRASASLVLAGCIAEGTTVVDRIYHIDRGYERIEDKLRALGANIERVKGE

Compound | Average diameter of inhibition zone (ZI) (E. faecalis KA247 [1]) | Average diameter of inhibition zone (ZI) (S. aureus KA112 [2]) | Average diameter of inhibition zone (ZI) (E. coli KA780 [3]) | Average diameter of inhibition zone (ZI) (P. mirabilis KA320 [4]) | Average diameter of inhibition zone (ZI) (C. albicans KA205 [5]) | Average diameter of inhibition zone (ZI) (C. tropicalis KA205 [6]) | MIC (E. faecalis KA247 [7]) | MIC (S. aureus KA112 [8]) | MBC (S. aureus KA112 [8]) | MIC (E. coli KA780 [9]) | MBC (E. coli KA780 [9]) | MIC (P. mirabilis KA320 [10]) | MBC (P. mirabilis KA320 [10]) | MIC (C. albicans KA205 [11]) | MFC (C. albicans KA205 [11]) | MIC (C. tropicalis KA205 [12]) | IC50 [19] | IC50 (E. coli MurA enzyme; IC50, preincubation 0 min) | IC50 (E. coli MurA enzyme; IC50, preincubation 10 min) | remaining activity at 100 µM (E. coli MurA enzyme; preincubation 10 min) | also measured
O=[N+]([O-])c1ccc(-c2nn(-c3ccccc3)c3sc(NC(c4ccccc4O)P(=O)(Oc4ccccc4)Oc4ccccc4)nc23)cc1 (stereo not drawn) [Compound 5a, Diphenyl((2-hydroxyphenyl)((3-(4-nitrophenyl)-1-phenyl-1H-pyrazolo[4,3-d]thiazol-5-yl)amino)methyl)phosphonate] | 24 ± 0.20 mm | 24 ± 0.51 mm | 25 ± 0.28 mm | 23 ± 0.44 mm | 22 ± 0.76 mm | 22 ± 0.43 mm | 0.125 µg/mL (≈ 0.185 µM) | 0.06 µg/mL (≈ 0.0888 µM) | 0.5 µg/mL (≈ 0.74 µM) | 0.06 µg/mL (≈ 0.0888 µM) | 0.5 µg/mL (≈ 0.74 µM) | 0.125 µg/mL (≈ 0.185 µM) | 0.5 µg/mL (≈ 0.74 µM) | 0.125 µg/mL (≈ 0.185 µM) | 0.5 µg/mL (≈ 0.74 µM) | 0.125 µg/mL (≈ 0.185 µM) | > 100 µM | 41 µM | 3.8 µM | 0% | MFC (C. tropicalis KA205 [12]): 1 µg/mL (≈ 1.48 µM); combination effect (E. faecalis KA247 [13]): S (FICI ≤ 0.5 (synergism)); Fractional inhibitory concentration index (ΣFICI) (E. faecalis KA247 [13]): 0.5; combination effect (S. aureus KA112 [14]): S (FICI ≤ 0.5 (synergism)); Fractional inhibitory concentration index (ΣFICI) (S. aureus KA112 [14]): 0.25; combination effect (E. coli KA780 [15]): S (FICI ≤ 0.5 (synergism)); Fractional inhibitory concentration index (ΣFICI) (E. coli KA780 [15]): 0.25; combination effect (P. mirabilis KA320 [16]): S (FICI ≤ 0.5 (synergism)); Fractional inhibitory concentration index (ΣFICI) (P. mirabilis KA320 [16]): 0.5; combination effect (C. tropicalis KA205 [17]): S (FICI ≤ 0.5 (synergism)); Fractional inhibitory concentration index (ΣFICI) (C. tropicalis KA205 [17]): 0.5; microbial reduction relative to the initial inoculum (MDR microbial isolates): ≥ 3 log10; time of maximum killing rate (bacterial isolates): 6 h; time of maximum killing rate / maximum reduction in cell counts (fungal isolates): 16 h; effect on outer membrane (SEM image) [18]: perturbation in the membrane and distinct ruptures of the OM integrity; physical changes (odor, color, clarity, solubility, and form) after irradiation [20]: no changes occurred; stability of the chemical structure after irradiation [20]: confirmed the stability of the chemical structure
CN(C)c1ccc(C(Nc2nc3c(-c4ccc([N+](=O)[O-])cc4)nn(-c4ccccc4)c3s2)P(=O)(Oc2ccccc2)Oc2ccccc2)cc1 (stereo not drawn) [Compound 5b, Diphenyl((4-(dimethylamino)phenyl)((3-(4-nitrophenyl)-1-phenyl-1H-pyrazolo[4,3-d]thiazol-5-yl)amino)methyl)phosphonate] | 23 ± 0.88 mm | 24 ± 0.03 mm | 25 ± 0.00 mm | 23 ± 0.78 mm | 22 ± 0.22 mm | 21 ± 0.32 mm | 0.125 µg/mL (≈ 0.178 µM) | 0.06 µg/mL (≈ 0.0854 µM) | 1 µg/mL (≈ 1.42 µM) | 0.06 µg/mL (≈ 0.0854 µM) | 0.5 µg/mL (≈ 0.712 µM) | 0.25 µg/mL (≈ 0.356 µM) | 0.5 µg/mL (≈ 0.712 µM) | 0.125 µg/mL (≈ 0.178 µM) | 1 µg/mL (≈ 1.42 µM) | 0.5 µg/mL (≈ 0.712 µM) | > 100 µM | 45 µM | 4.5 µM | 7% | MFC (C. tropicalis KA205 [12]): 0.5 µg/mL (≈ 0.712 µM); combination effect (E. faecalis KA247 [13]): S (FICI ≤ 0.5 (synergism)); Fractional inhibitory concentration index (ΣFICI) (E. faecalis KA247 [13]): 0.5; combination effect (S. aureus KA112 [14]): S (FICI ≤ 0.5 (synergism)); Fractional inhibitory concentration index (ΣFICI) (S. aureus KA112 [14]): 0.5; combination effect (E. coli KA780 [15]): S (FICI ≤ 0.5 (synergism)); Fractional inhibitory concentration index (ΣFICI) (E. coli KA780 [15]): 0.25; combination effect (P. mirabilis KA320 [16]): S (FICI ≤ 0.5 (synergism)); Fractional inhibitory concentration index (ΣFICI) (P. mirabilis KA320 [16]): 0.25; combination effect (C. albicans KA205 [21]): P (0.5 < FICI > 1 (partial synergism)); Fractional inhibitory concentration index (ΣFICI) (C. albicans KA205 [21]; combination with fluconazole): 0.75; combination effect (C. tropicalis KA205 [17]): P (0.5 < FICI > 1 (partial synergism)); Fractional inhibitory concentration index (ΣFICI) (C. tropicalis KA205 [17]): 0.75; microbial reduction relative to the initial inoculum (MDR microbial isolates): ≥ 3 log10; time of maximum killing rate (bacterial isolates): 8 h; time of maximum killing rate / maximum reduction in cell counts (fungal isolates): 18 h; effect on outer membrane (SEM image) [18]: perturbation in the membrane and distinct ruptures of the OM integrity; RA (residual activity) (E. coli MurA enzyme; preincubation 10 min): 4 ± 0.55%; physical changes (odor, color, clarity, solubility, and form) after irradiation [20]: no changes occurred; stability of the chemical structure after irradiation [20]: confirmed the stability of the chemical structure
COc1cccc2c1C(=O)c1c(O)c3c(c(O)c1C2=O)C[C@@](O)(C(=O)CO)C[C@@H]3O[C@H]1C[C@H](N)[C@H](O)[C@H](C)O1 [DOX, Doxorubicin, reference compound] | – | – | – | – | – | – | – | – | – | – | – | – | – | – | – | – | 14.7 µM | – | – | – | –
C[C@@H]1O[C@@H]1P(=O)(O)O [FO, fosfomycin, reference compound] | – | – | 11 ± 0.23 mm | – | – | – | 8 µg/mL (≈ 57.9 µM) | 8 µg/mL (≈ 57.9 µM) | 0.4 µg/mL (≈ 2.9 µM) | 256 µg/mL (≈ 1850 µM) | 1 µg/mL (≈ 7.24 µM) | 16 µg/mL (≈ 116 µM) | 1 µg/mL (≈ 7.24 µM) | – | – | – | – | 52 ± 0.33 µM | 12.7 µM | 10 ± 0.92% | zone of inhibition at 10 µM (E. faecalis KA247 [1]; Enterococcus faecalis, KA247, read-out: Average diameter of inhibition zone (ZI)): 17 ± 0.34 mm; zone of inhibition at 10 µM (S. aureus KA112 [2]; Staphylococcus aureus, KA112, read-out: Average diameter of inhibition zone (ZI)): 18 ± 0.32 mm; zone of inhibition at 10 µM (E. coli KA780 [3]; Escherichia coli, KA780, read-out: Average diameter of inhibition zone (ZI)): 11 mm; zone of inhibition at 10 µM (P. mirabilis KA320 [4]; Proteus mirabilis, KA320, read-out: Average diameter of inhibition zone (ZI)): 19 ± 0.13 mm; bactericidal/fungicidal effect [22]: bactericidal and fungicidal activities; RA (residual activity) (E. coli MurA enzyme; preincubation 0 min): 52 ± 0.55%; remaining activity at 100 µM (E. coli MurA enzyme; preincubation 0 min): < 60%
